Experiments:
[1] = Cytotoxicity against HEK293T cells assessed as reduction in cell viability after 24 hrs by cell titer-glo luminescent cell viability assay; assay type: cell-based, HEK-293T; details: human
Method in brief: (§1)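 HEK 293T cells, 3 × 10⁴/well, seeded overnight, then exposed 24 h to compound (0.01–100 μM, triplicate) in DMEM pH 6.8 with 10% FBS. Viability read by CellTiter-Glo luminescence. Normalized to untreated (100%) and medium blank (0%); CC50 by five-parameter curve fit.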

[2] = Cytotoxicity against HEK293T cells assessed as cell viability at antiviral EC50 after 24 hrs by cell titer-glo luminescent cell viability assay; assay type: cell-based, HEK-293T; details: human, read-out: Activity; method in brief: as §1
Chikungunya virus [3] = assay: Antiviral activity against Chikungunya virus infected in HEK293T cells assessed as reduction of infectivity measured at 24 hrs postinfection by gaussia luciferase reporter gene assay; assay type: functional, cell-based; details: HEK-293T
[4] = Selectivity index, ratio of CC50 for HEK293T cells to EC50 for Chikungunya virus infected in HEK293T cells; assay type: toxicity, cell-based, HEK-293T; details: human, read-out: Ratio CC50/EC50
Chikungunya virus [5] = assay: Antiviral activity against wild type Chikungunya virus IMT infected in HEK293T cells assessed as inhibition of infectivity measured at 24 hrs postinfection by FITC/DAPI staining based array scan VTI HCS reader analysis; assay type: functional, cell-based; details: HEK-293T

| SMILES | CC50 at 24 h [1] [µM] | viability at 24 h [2] [%] | EC50 (Chikungunya virus [3]) [µM] | selectivity ratio [4] | EC50 (Chikungunya virus [5]) [µM] | inhibition (Chikungunya virus [5]) |
| --- | --- | --- | --- | --- | --- | --- |
| COc1ccc(Cn2c(C(=O)N3CCC(C(=O)O)CC3)cc3sccc32)cc1 | > 100 | > 80 | > 100 |  |  |  |
| CCCNC(=O)C1CCN(C(=O)c2cc3sc(C(=O)c4ccccc4)cc3n2Cc2ccc(OC)cc2)CC1 | > 100 | > 80 | > 100 |  |  |  |
| COc1ccc(Cn2c(C(=O)N3CCN(Cc4ccccc4)CC3)cc3sccc32)cc1 | > 100 | > 80 | 41.7 | > 2.4 |  |  |
| COc1ccc(Cn2c(C(=O)N3CCN(Cc4ccccc4)CC3)cc3sc(COCc4ccccc4)cc32)cc1 | > 100 | > 80 | > 100 |  |  |  |
| COc1ccc(Cn2c(C(=O)N3CCC(C(=O)NCCC(C)C)CC3)cc3sccc32)cc1 | 30.9 | > 80 | 11 | 2.8 |  |  |
| COc1ccc(Cn2c(C(=O)N3CCC(C(=O)NC4CC4)CC3)cc3sccc32)cc1 | 21.4 | > 80 | 7.59 | 2.8 | 5.59 | Dose-dependent effect |
| CCCNC(=O)C1CCN(C(=O)c2c(CO)c3sccc3n2Cc2ccc(OC)cc2)CC1 | > 100 | > 80 | 47.6 | > 2.1 |  |  |
| COc1ccc(Cn2c(C(=O)N3CCN(Cc4ccccc4)CC3)cc3sc(C(C)=O)cc32)cc1 | > 100 | > 80 | 17 | > 5.9 |  |  |
| CCCNCc1cc2c(cc(C(=O)N3CCC(C(=O)NCCC)CC3)n2Cc2ccc(OC)cc2)s1 | > 100 | > 80 | 40 | > 2.5 |  |  |
| CCCCC(=O)C1CCN(C(=O)c2cc3sccc3n2Cc2ccc(OC)cc2)CC1 | 38.9 | > 80 | 13.3 | 2.9 |  |  |
| COc1ccc(Cn2c(C(=O)N3CCC(C(=O)NCCc4ccccc4)CC3)cc3sccc32)cc1 | > 100 | > 80 | 11.1 | > 9 |  |  |
| COc1ccc(Cn2c(C(=O)N3CCCC3)cc3sccc32)cc1 | > 100 | > 80 | 35.4 | > 2.8 |  |  |
| CCCNC(=O)C1CCN(C(=O)c2cc3sccc3n2Cc2ccc(OC)cc2)CC1 | 18.8 | > 80 | 7 | 2.7 | 6.55 | Dose-dependent effect |
| COc1ccc(Cn2c(C(=O)N3CCC(C(N)=O)CC3)cc3sccc32)cc1 | > 100 | > 80 | 70.9 | > 1.4 |  |  |
| COc1ccc(Cn2c(C(=O)N3CCN(Cc4ccccc4)CC3)cc3sc(-c4ccccc4)cc32)cc1 | > 100 | > 80 | 42.4 | > 2.4 |  |  |
| COc1ccc(Cn2c(C(=O)N3CCC(C(=O)NC(C)c4ccccc4)CC3)cc3sccc32)cc1 (configuration not stated) | > 100 | > 80 | 13 | > 7.7 |  |  |
| COc1ccc(Cn2c(C(=O)NCc3ccccc3)cc3sccc32)cc1 | > 100 | > 80 | > 100 |  |  |  |
| COc1ccc(Cn2c(C(=O)N3CCC(C(=O)NCc4ccccc4)CC3)cc3sccc32)cc1 | > 100 | > 80 | 12.3 | > 8.1 |  |  |
| COc1ccc(Cn2c(C(=O)N3CCC(C(=O)NCc4cccc(Br)c4)CC3)cc3sccc32)cc1 | > 100 | > 80 | 10.9 | > 9.2 |  |  |
| COc1ccc(Cn2c(C(N)=O)cc3sccc32)cc1 | > 100 | > 80 | 36 | > 2.8 |  |  |
| COc1ccc(Cn2c(C(=O)NC(C)c3ccccc3)cc3sccc32)cc1 (configuration not stated) | > 100 | > 80 | > 100 |  |  |  |
| CCOC(=O)c1cc2sccc2n1Cc1ccc(OC)cc1 | > 100 | > 80 | > 100 |  |  |  |

| SMILES | CC50 at 24 h [1] [µM] | viability at 24 h [2] [%] | EC50 (Chikungunya virus [3]) [µM] | selectivity ratio [4] | EC50 (Chikungunya virus [5]) [µM] | inhibition (Chikungunya virus [5]) |
| --- | --- | --- | --- | --- | --- | --- |
| COc1ccc(Cn2c(C(=O)N3CCC(C(=O)NCC4CC4)CC3)cc3sccc32)cc1 | 24.6 | > 80 | 10.4 | 2.4 |  |  |
| COc1ccc(Cn2c(C(=O)O)cc3sccc32)cc1 | > 100 | > 80 | > 100 |  |  |  |
| CCCNC(=O)C1CCN(C(=O)c2c(CNCc3ccccc3)c3sccc3n2Cc2ccc(OC)cc2)CC1 | 77.6 | > 80 | 15.4 | 5 |  |  |
| CCCNC(=O)C1CCN(C(=O)c2cc3sc(CNCc4ccccc4)cc3n2Cc2ccc(OC)cc2)CC1 | 46.8 | > 80 | 11.2 | 4.2 |  |  |
| COc1ccc(Cn2c(C(=O)N3CCN(Cc4ccccc4)CC3)c(COCc3ccccc3)c3sccc32)cc1 | > 100 | > 80 | > 100 |  |  |  |
| CCCNC(=O)C1CCN(C(=O)c2cc3sc(CNC(C)c4ccccc4)cc3n2Cc2ccc(OC)cc2)CC1 (configuration not stated) | 33.9 | > 80 | 8.44 | 4 | 13.5 | Dose-dependent effect |
| CCCNC(=O)C1CCN(C(=O)c2c(Br)c3sccc3n2Cc2ccc(OC)cc2)CC1 | 31.6 | > 80 | 7.75 | 4.1 | 14 | Dose-dependent effect |
| CCCNC(=O)C1CCN(C(=O)c2c(CNC(C)c3ccccc3)c3sccc3n2Cc2ccc(OC)cc2)CC1 (configuration not stated) | 57.5 | > 80 | 11.9 | 4.8 |  |  |
| CCCNC(=O)C1CCN(C(=O)c2cc3sc(C#N)cc3n2Cc2ccc(OC)cc2)CC1 | > 100 | > 80 | 4.9 | > 20 | 8.23 | Dose-dependent effect |
| CCCNC(=O)C1CCN(C(=O)c2cc3sc(C)cc3n2Cc2ccc(OC)cc2)CC1 | 36.3 | > 80 | 3.6 | 10 | 3.27 | Dose-dependent effect |
| COc1ccc(Cn2c(C(=O)N3CCN(Cc4ccccc4)CC3)c(CNC(C)c3ccccc3)c3sccc32)cc1 (configuration not stated) | > 100 | > 80 | 23 | > 4.3 |  |  |
| CCCNC(=O)C1CCN(C(=O)c2cc3sc(-c4ccccc4)cc3n2Cc2ccc(OC)cc2)CC1 | > 100 | > 80 | 3.85 | > 26 | 3.08 | Dose-dependent effect |
| CCOC(=O)C1CCN(C(=O)c2cc3sccc3n2Cc2ccc(OC)cc2)CC1 | 39 | > 80 | 13.1 | 3 |  |  |
| COc1ccc(Cn2c(C(=O)N3CCOCC3)cc3sccc32)cc1 | > 100 | > 80 | 79.7 | > 1.3 |  |  |
| COc1ccc(Cn2c(C(=O)N3CCN(Cc4ccccc4)CC3)cc3sc(CNC(C)c4ccccc4)cc32)cc1 (configuration not stated) | > 100 | > 80 | 9.44 | > 11 | 25.5 | Dose-dependent effect |
| CCN(CC)C(=O)c1cc2sccc2n1Cc1ccc(OC)cc1 | > 100 | > 80 | 49.6 | > 2 |  |  |
| COc1ccc(Cn2c(C(=O)N3CCN(Cc4ccccc4)CC3)cc3sc(C(=O)c4ccccc4)cc32)cc1 | > 100 | > 80 | > 100 |  |  |  |
| CCCNC(=O)c1cc2sccc2n1Cc1ccc(OC)cc1 | > 100 | > 80 | > 100 |  |  |  |
| CCCNCc1c(C(=O)N2CCC(C(=O)NCCC)CC2)n(Cc2ccc(OC)cc2)c2ccsc12 | > 100 | > 80 | 27.7 | > 3.6 |  |  |
| COc1ccc(Cn2c(C(=O)N3CCCCC3)cc3sccc32)cc1 | > 100 | > 80 | 49.7 | > 2 |  |  |
| COc1ccc(Cn2c(C(=O)N3CCNCC3)cc3sccc32)cc1 | > 100 | > 80 | 32.5 | > 3.1 |  |  |
| CCCNC(=O)C1CCN(C(=O)c2cc3sc(C(C)=O)cc3n2Cc2ccc(OC)cc2)CC1 | > 100 | > 80 | 20.9 | > 4.8 |  |  |
